Values after ≈ are worked out from the molar mass of the structure shown.

One test concerns Trypanosoma brucei rhodesiense. Nature of the test: Antitrypanosomal activity against Trypanosoma brucei rhodesiense trypomastigotes after 72 hrs.
Details: not given
The test is classed as functional, organism-based.
Usually IC50 stands for the midpoint of a concentration-inhibition curve. A lower IC50 goes with greater potency in that assay. In turn, `N=C(N)c1ccc(OCCCCCOc2ccc(C(=N)N)cc2)cc1` [PENTAMIDINE] yielded a 50% inhibitory concentration (IC50) of 0.4 µg/mL (≈ 1.17 µM).

Consider `C[C@@H]1CC[C@H]2[C@@H](C)C(=O)O[C@@H]3O[C@@]4(C)CC[C@@H]1[C@]32OO4` [ARTEMISININ], for which the IC50 worked out at 6 µg/mL (≈ 21.3 µM).

The subject of the next test is Trypanosoma brucei. Put plainly: Antitrypanosomal activity against Trypanosoma brucei.
Details: not given
The test is classed as functional, organism-based. The method, boiled down: (§1)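 T. brucei brucei strain 221 cultured in complete HMI-9 with 10% FBS, 10% Serum Plus and penicillin/streptomycin; seeded at 1×10^5 per mL and exposed to test samples delivered in 10% DMSO for 48 h at 37 °C, 5% CO2. Vehicle wells served as 0% inhibition and 1 mM thimerosal stock as 100%. Viability read as ATP bioluminescence after CellTiter-Glo lysis.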
`C=C1CCC[C@@H]2[C@@H](CC[C@@]3(C)CC[C@H]([C@H](C)C(=O)O)OO3)[C@H](C)CC[C@@]12C` [SIGMOSCEPTRELLIN B]: the IC50 is 0.2 µg/mL (≈ 0.528 µM).

For the compound `ClCCl` [METHYLENE CHLORIDE], half-maximal inhibition (IC50) required 0.3 µg/mL.

A further test relates to Trypanosoma brucei brucei. Nature of the test: Antitrypanosomal activity against Trypanosoma brucei brucei 221 after 48 hrs. The test is classed as functional, organism-based. The conditions noted are these: Trypanosoma brucei, 221, 48 h. The method in brief: as §1
As for `C=C1CCCC(C)(C)C1CC[C@]1(C)CC[C@@H]([C@@H](C)C(=O)OC)OO1` (stereo partly specified), the midpoint of inhibition, the IC50, lay at 2 µg/mL (≈ 5.91 µM).

In turn, `COC(=O)[C@H](C)[C@@H]1CC[C@@](C)(CC/C=C(\C)CCC(=O)C(C)(C)CCCC(C)=O)OO1` registered an IC50 of 3 µg/mL (≈ 6.84 µM).

In turn, `COC(=O)[C@H](C)[C@H](O)CC[C@](C)(O)CCCC(C)CCC(=O)C(C)(C)CCCC(C)=O` (stereo partly specified) had a half-maximal inhibitory concentration (IC50) greater than 25 µg/mL.

In turn, `C=C1CCC[C@@H]2[C@@H](CC[C@@]3(C)CC[C@H]([C@H](C)C(=O)O)OO3)[C@H](C)CC[C@@]12C` [SIGMOSCEPTRELLIN B] displayed an IC50 of 0.2 µg/mL (≈ 0.528 µM).

`C=C1CCC[C@@H]2[C@@](C)(CC[C@]3(C)CC[C@H]([C@@H](C)C(=O)O)OO3)[C@H](C)CC[C@@]12C` showed a half-maximal inhibitory concentration (IC50) of 1 µg/mL (≈ 2.55 µM).

`CC1=C(CC/C(C)=C/CC[C@]2(C)CC[C@H]([C@@H](C)C(=O)O)OO2)C(C)(C)CCC1` showed an IC50 of 0.9 µg/mL (≈ 2.29 µM).

With `CC(=O)CCCC(C)(C)C(=O)CC/C(C)=C/CC[C@]1(C)CC[C@H]([C@@H](C)C(=O)O)OO1` [(+)-MUQUBILONE B], the concentration for half-maximal inhibition (IC50) is 2 µg/mL (≈ 4.71 µM).

In the case of `COC(=O)[C@H](C)[C@H]1CC[C@@](C)(CC/C=C(\C)CCC(=O)C(C)(C)CCCC(C)=O)OO1`, half-maximal inhibition (IC50) was put at 5 µg/mL (≈ 11.4 µM).

As to `C=C1CCC[C@@H]2[C@@](C)(CC[C@]3(C)CC[C@H]([C@@H](C)C(=O)OC)OO3)[C@H](C)CC[C@@]12C`, the IC50 is 2 µg/mL (≈ 4.92 µM).

Another test relates to Trypanosoma brucei rhodesiense. Nature of the test: Antitrypanosomal activity against Trypanosoma brucei rhodesiense STIB 900. The test is classed as functional, organism-based.
Details: not given
Consider `CC(C)(N)CNC(=O)C[C@H]1CC[C@]2(CC1)OO[C@]1(O2)C2CC3CC(C2)CC1C3` [OZ277], for which the half-maximal inhibitory concentration (IC50) was 0.6 µg/mL (≈ 1.53 µM).

The compound `C[C@@H]1CC[C@H]2[C@@H](C)C(=O)O[C@@H]3O[C@@]4(C)CC[C@@H]1[C@]32OO4` [ARTEMISININ] returned an IC50 of 25 µg/mL (≈ 88.5 µM).

`CC(C)(N)CNC(=O)CC1CC[C@]2(CC1)OC[C@]1(O2)C2CC3CC(C2)CC1C3` (stereo partly specified) had a concentration for half-maximal inhibition (IC50) of 0.9 µg/mL (≈ 2.3 µM).

These data come from ChEMBL document CHEMBL1152329, “The marine sponge Diacarnus bismarckensis as a source of peroxiterpene inhibitors of Trypanosoma brucei, the causative agent of sleeping sickness” (J Nat Prod, 2009).
